Reference: PMC10563180 (Current cancer drug targets, 2020)
Read-outs that look alike come from different tables or passages of the source.

How the values were obtained:
[1] = system: DLD1 cells; assay: Cell growth inhibition; format: cell-based, human; conditions: through apoptosis; more effective toward DLD1 cells
[2] = target: KDR/VEGFR2 (Homo sapiens, UniProt P35968); assay: Recombinant kinase 33P-ATP activity assay; format: biochemical
[3] = target: PDGFRa (Homo sapiens, UniProt P16234); assay: Recombinant kinase 33P-ATP activity assay; format: biochemical
[4] = system: HEK293 cells; assay: FACS analysis of cell cycle distribution; format: cell-based, human; conditions: 48 hours
Procedure, shortened: (§1)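 Cells treated with test compound at several concentrations for 48 h. 1×10^6 cells trypsinized, washed in PBS and resuspended in 1% BSA/PBS. Fixed in 3 volumes of −20 °C ethanol for ≥1 h, washed twice, then stained ≥3 h at 4 °C at ~1×10^6 cells/ml in PI (50μg/ml), RNase A (0.5μg/ml) and 3.8mM sodium citrate. Flow cytometry, excitation 535nm, emission 617nm, ≥10,000 cells/sample.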

[5] = target: ERBB2/HER2 (Homo sapiens, UniProt P04626); assay: Recombinant kinase 33P-ATP activity assay; format: biochemical
Sequence of ERBB2/HER2 (P04626 23-1255): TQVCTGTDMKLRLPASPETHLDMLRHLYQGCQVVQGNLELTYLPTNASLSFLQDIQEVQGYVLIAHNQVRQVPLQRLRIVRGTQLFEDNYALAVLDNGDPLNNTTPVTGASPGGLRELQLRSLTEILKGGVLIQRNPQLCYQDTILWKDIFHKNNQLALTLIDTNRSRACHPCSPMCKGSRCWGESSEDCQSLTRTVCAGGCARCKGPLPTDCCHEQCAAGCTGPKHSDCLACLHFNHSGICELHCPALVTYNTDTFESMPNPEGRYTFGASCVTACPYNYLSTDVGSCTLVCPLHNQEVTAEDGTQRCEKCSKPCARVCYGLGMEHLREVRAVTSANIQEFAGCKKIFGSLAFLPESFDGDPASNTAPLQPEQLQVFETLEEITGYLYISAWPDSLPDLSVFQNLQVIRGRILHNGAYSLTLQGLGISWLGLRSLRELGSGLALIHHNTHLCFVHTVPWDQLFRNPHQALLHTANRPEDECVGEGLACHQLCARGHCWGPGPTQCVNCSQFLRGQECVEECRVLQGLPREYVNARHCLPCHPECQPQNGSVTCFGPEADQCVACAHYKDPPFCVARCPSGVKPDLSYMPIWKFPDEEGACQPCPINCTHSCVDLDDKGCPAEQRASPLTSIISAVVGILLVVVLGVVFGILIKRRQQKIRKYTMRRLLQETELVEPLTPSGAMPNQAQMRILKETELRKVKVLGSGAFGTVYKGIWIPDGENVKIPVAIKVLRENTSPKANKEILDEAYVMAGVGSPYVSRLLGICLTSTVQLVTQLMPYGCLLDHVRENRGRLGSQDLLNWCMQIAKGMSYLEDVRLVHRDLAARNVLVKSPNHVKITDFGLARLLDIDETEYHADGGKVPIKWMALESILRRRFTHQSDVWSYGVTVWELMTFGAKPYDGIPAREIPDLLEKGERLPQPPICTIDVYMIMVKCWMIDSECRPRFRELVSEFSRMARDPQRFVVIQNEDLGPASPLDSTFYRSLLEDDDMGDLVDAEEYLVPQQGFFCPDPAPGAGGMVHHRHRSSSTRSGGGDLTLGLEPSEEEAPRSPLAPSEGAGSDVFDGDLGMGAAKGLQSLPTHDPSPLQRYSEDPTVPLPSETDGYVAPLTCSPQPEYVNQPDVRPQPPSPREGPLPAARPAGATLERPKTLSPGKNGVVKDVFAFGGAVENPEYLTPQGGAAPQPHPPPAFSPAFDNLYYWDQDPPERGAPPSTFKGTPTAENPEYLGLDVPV

[6] = system: Difi cells; assay: Caspase 3/7 activity assay; format: cell-based, human; conditions: 24 hours treatment, compared with Cetuximab
Procedure, shortened: (§2)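 Cells grown in DMEM with 10% FBS and penicillin/streptomycin at 37°C, 5% CO2, then seeded at 1×10^4 per well. […] Caspase 3/7 read by caspase-Glo, normalized to each line's untreated control (=1); mean of 6 wells ± standard deviation.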

[7] = system: HCT116 cells; assay: Western blot of signaling proteins; format: cell-based, human; conditions: 48 hours, different concentrations
[8] = target: EGFr (Homo sapiens, UniProt P00533); assay: Recombinant kinase 33P-ATP activity assay; format: biochemical
Sequence of EGFr (P00533 25-1210): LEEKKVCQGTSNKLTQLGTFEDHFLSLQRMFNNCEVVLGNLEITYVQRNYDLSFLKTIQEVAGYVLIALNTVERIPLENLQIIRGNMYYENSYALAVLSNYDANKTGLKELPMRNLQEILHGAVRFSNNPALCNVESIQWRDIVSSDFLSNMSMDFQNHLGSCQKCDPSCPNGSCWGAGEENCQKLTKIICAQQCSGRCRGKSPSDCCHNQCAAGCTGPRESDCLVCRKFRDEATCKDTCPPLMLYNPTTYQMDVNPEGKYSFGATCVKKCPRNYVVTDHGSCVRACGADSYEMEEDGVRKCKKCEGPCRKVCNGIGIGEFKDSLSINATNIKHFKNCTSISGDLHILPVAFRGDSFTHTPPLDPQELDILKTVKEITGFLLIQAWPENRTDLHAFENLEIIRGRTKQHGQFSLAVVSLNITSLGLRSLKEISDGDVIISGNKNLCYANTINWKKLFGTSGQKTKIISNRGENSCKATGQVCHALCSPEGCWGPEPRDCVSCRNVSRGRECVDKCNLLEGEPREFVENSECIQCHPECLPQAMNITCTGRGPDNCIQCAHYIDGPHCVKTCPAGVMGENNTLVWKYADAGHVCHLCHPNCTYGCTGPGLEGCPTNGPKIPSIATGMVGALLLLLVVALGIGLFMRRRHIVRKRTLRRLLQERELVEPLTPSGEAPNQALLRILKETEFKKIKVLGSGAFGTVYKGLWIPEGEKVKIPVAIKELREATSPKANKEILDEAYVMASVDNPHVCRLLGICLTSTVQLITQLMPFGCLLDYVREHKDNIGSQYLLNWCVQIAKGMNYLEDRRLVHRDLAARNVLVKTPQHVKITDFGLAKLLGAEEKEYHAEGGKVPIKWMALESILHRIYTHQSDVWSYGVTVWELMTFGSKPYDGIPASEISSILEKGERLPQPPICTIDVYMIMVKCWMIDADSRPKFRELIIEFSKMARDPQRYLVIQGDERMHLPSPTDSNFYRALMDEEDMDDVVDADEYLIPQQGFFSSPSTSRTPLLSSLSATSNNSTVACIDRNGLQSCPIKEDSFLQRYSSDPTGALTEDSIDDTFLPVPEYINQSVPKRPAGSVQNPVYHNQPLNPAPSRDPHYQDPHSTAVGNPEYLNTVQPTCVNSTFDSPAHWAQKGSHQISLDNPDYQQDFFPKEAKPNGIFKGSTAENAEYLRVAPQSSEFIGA

[9] = target: FLT1/VEGFR1 (Homo sapiens, UniProt P17948); assay: Recombinant kinase 33P-ATP activity assay; format: biochemical
[10] = target: PDGFrb (Homo sapiens, UniProt P09619); assay: Recombinant kinase 33P-ATP activity assay; format: biochemical
[11] = system: HCT116 cells; assay: Caspase 3/7 activity assay; format: cell-based, human; conditions: 24 hours treatment, up to 5μM
Procedure, shortened: as §2

[12] = target: FGFR1 (Homo sapiens, UniProt P11362); assay: Recombinant kinase 33P-ATP activity assay; format: biochemical
[13] = system: DLD1 cells; assay: Caspase 3/7 activity assay; format: cell-based, human; conditions: 24 hours treatment, 0.2, 1 and 5μM
Procedure, shortened: as §2

[14] = system: GPCR pathway genes in C6, HCT116, DLD1 and Difi cells; assay: GPCR signaling pathway profiling by real-time PCR; format: cell-based; conditions: 5μM, 48 hours, all 4 cell lines
Procedure, shortened: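 Total RNA taken from C6, DLD1, HCT116 and Difi cells treated with or without 5μM test compound for 48 h, then reverse transcribed. DLD1 cDNA screened on an 82-gene human GPCR-pathway qPCR array, with control and treated expression compared by subtraction. Hits confirmed in C6 and the three colon lines by SYBR Green real-time PCR with primers in different coding regions.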

[15] = system: HEK293 cells; assay: Western blot of signaling proteins; format: cell-based, human; conditions: 48 hours
Procedure, shortened: (§3)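 Cells exposed to indicated concentrations of test compound for 48 h. Harvested by trypsin/EDTA, lysed 15 min on ice in M-PER with protease inhibitors (10^7 cells/ml), cleared at 17000rpm for 30 min. Protein measured by Bradford; 30μg resolved by SDS-PAGE onto PVDF. Blocked in 5% milk/TBST; primary antibodies overnight at 4°C, HRP secondaries 1 h at room temperature; ECL detection with β-tubulin loading control.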

[16] = system: C6 cells; assay: Western blot of signaling proteins; format: cell-based, rat; conditions: 48 hours
Procedure, shortened: as §3

[17] = system: colon and glioma cells; assay: FACS analysis of cell cycle distribution; format: cell-based; conditions: all the cell lines, low concentrations, 48 hours
Procedure, shortened: as §1

[18] = target: FGFR2 (Homo sapiens, UniProt P21802); assay: Recombinant kinase 33P-ATP activity assay; format: biochemical
Sequence of FGFR2 (P21802 22-821): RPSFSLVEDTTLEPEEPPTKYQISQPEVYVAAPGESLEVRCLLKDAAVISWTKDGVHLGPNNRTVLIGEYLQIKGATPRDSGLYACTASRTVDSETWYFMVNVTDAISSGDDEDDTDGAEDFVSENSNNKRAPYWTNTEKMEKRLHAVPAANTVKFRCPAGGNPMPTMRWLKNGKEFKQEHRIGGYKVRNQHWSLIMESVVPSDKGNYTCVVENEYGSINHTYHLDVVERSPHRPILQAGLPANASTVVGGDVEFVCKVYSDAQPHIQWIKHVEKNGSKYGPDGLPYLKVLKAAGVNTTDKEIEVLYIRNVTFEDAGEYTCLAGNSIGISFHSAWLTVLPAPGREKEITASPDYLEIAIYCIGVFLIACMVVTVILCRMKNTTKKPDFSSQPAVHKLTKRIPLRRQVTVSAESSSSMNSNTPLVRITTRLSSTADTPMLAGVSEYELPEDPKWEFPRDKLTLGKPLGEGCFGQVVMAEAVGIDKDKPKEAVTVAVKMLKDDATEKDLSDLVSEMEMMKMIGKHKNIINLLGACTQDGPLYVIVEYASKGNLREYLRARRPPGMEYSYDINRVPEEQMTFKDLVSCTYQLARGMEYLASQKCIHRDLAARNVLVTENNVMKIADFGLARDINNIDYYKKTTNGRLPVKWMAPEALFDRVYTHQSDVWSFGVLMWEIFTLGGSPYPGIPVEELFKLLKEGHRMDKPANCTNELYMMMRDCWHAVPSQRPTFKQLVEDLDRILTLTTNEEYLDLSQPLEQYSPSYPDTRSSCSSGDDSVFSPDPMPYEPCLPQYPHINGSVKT

[19] = system: C6 cells; assay: Caspase 3/7 activity assay; format: cell-based, rat; conditions: 24 hours treatment, any of the tested concentrations
[20] = system: HEK293 cells; assay: Caspase 3/7 activity assay; format: cell-based, human; conditions: 24 hours treatment, 0.2, 1 and 5μM
Procedure, shortened: as §2

[21] = target: CDK2/cyclin A (Homo sapiens, UniProt P24941); assay: Recombinant kinase 33P-ATP activity assay; format: biochemical
[22] = system: DLD1 cells; assay: Western blot of signaling proteins; format: cell-based, human; conditions: 48 hours, different concentrations
[23] = target: c-Src (Homo sapiens, UniProt P12931); assay: Recombinant kinase 33P-ATP activity assay; format: biochemical
Sequence of c-Src (P12931 whole entry): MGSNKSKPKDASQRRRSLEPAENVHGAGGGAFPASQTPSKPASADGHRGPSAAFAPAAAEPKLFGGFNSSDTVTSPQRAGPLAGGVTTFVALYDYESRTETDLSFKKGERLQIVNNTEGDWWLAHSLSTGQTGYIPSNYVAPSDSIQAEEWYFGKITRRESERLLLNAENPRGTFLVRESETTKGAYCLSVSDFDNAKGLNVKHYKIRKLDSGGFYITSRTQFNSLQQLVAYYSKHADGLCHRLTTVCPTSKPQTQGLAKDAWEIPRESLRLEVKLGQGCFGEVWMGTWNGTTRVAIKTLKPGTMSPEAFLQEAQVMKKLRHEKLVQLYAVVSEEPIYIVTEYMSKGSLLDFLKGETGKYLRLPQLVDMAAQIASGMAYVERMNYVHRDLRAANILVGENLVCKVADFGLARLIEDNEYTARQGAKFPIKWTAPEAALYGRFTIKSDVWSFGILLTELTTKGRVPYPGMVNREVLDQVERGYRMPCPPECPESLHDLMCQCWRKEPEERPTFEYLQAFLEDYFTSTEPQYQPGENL

[24] = system: C6 cells; assay: Cell growth inhibition; format: cell-based, rat; conditions: through apoptosis
[25] = read-out: % Enzyme Activity (Relative to DMSO Controls – 100%) Data 1
[26] = read-out: % Enzyme Activity (Relative to DMSO Controls – 100%) Data 2

Sequence of KDR/VEGFR2 (P35968 20-1356): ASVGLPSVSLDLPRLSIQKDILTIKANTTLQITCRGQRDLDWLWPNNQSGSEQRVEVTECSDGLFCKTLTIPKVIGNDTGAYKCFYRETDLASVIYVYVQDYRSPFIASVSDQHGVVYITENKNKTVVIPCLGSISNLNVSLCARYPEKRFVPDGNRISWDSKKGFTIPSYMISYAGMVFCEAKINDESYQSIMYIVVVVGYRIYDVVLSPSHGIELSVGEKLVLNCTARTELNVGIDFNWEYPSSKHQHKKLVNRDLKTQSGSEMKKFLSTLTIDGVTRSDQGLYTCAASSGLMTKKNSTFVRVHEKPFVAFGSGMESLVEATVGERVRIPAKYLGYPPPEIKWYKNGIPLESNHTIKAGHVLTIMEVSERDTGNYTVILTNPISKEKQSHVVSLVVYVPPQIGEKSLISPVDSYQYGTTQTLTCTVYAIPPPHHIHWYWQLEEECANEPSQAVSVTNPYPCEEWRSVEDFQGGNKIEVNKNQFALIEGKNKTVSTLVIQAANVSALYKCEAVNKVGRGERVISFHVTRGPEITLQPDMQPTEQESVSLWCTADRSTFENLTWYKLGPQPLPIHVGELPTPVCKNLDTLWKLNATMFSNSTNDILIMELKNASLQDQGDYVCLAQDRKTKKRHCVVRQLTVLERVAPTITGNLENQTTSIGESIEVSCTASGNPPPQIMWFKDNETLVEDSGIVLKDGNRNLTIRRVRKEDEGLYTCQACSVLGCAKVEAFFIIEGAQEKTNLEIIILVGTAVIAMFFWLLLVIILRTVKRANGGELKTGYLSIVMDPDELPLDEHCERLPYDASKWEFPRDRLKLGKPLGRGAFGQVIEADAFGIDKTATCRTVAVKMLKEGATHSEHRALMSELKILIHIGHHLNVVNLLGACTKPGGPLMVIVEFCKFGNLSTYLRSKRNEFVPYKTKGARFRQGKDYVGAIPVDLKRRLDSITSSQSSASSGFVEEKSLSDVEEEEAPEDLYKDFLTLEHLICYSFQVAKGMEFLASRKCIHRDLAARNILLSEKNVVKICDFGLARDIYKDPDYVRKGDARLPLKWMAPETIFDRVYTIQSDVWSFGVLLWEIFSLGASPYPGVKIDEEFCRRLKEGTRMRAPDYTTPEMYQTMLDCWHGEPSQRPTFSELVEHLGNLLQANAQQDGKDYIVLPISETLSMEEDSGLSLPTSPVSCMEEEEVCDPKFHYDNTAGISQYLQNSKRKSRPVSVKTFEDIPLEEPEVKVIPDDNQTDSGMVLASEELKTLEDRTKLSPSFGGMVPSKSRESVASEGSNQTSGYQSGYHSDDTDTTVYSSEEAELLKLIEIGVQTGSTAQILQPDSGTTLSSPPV

In the case of CCn1c2ccccc2c2cc(N/N=C3/C(=O)NN=C3C)ccc21 [VUGX01, (4E)-4-[2-(9-ethyl-9H-carbazol-3-yl)hydrazin-1-ylidene]-3-methyl-4,5-dihydro-1H-pyrazol-5-one], the cell growth [1] is reported as “can inhibit the growth”, the remaining activity at 1 µM [2, 25] is reported as 98.3% and the remaining activity at 1 µM [2, 26] is reported as 98%. For the same compound, the remaining activity at 1 µM [3, 25] was 96.3%, the remaining activity at 1 µM [3, 26] was 96.2% and the cell cycle distribution ([4]; 5μM) was “shifts the cell population from G1 to G2 phase”. The “cell death (cells in sub G0 phase)” value [4] was “noticeable amount of cell death”, the remaining activity at 1 µM [5, 25] was 99.3% and the remaining activity at 1 µM [5, 26] was 98.2%. For the same compound, the caspase activation [6] was “less potent but is effective”, the “p-c-raf (Ser259) and map2k level” value [7] was “increased at low concentrations and decreased at high concentrations” and the “effects on EGFr kinase activity” value ([8]; 1μM) was “minimal effects”. The remaining activity at 1 µM [8, 25] was 99.1%, the remaining activity at 1 µM [8, 26] was 97.8% and the remaining activity at 1 µM [9, 25] was 100%. The remaining activity at 1 µM [9, 26] was 99.8%, the remaining activity at 1 µM [10, 25] was 100% and the remaining activity at 1 µM [10, 26] was 99.9%. The “caspase 3/7 activation” value [11] was “minimal effect”, the remaining activity at 1 µM [12, 25] was 107% and the remaining activity at 1 µM [12, 26] was 104%. The “caspase 3/7 activation” value [13] was “greatly activate”, the “expression of AGT, AGTR1, AGTR2, GCGR, MMP9, PIK3CG, PTGS2, SCTR, TSHR” value [14] was “elevated” and the “effect on tested proteins (p-c-raf, map2k, AKT, p-AKT)” value [15] was “no effect”. For the same compound, the “phosphorylation of AKT at serine 473” value [16] was “minor increase”, the “effects on G1 or G2/M phases” value [17] was “minimal effects” and the remaining activity at 1 µM [18, 25] was 96.1%. For the same compound, the remaining activity at 1 µM [18, 26] was 94.9%, the caspase activation [19] was “effectively activate” and the “caspase 3/7 activation” value [20] was “only slight activation”. For the same compound, the “inhibition on CDK2” value ([21]; 1μM) was 6%, the remaining activity at 1 µM [21, 25] was 94.4% and the remaining activity at 1 µM [21, 26] was 94.2%. For the same compound, the inhibition at 1 µM ([21]; read-out: inhibition on CDK2, 1μM) was 5 to 6%, the “p-c-raf (Ser259) and map2k level” value [22] was “increased at low concentrations and decreased at high concentrations” and the remaining activity at 1 µM [23, 25] was 99.2%. The remaining activity at 1 µM [23, 26] was 99% and the cell growth [24] was “can inhibit the growth”.
